Results reported in ChEMBL document CHEMBL6177920, “Natural product-inspired [3 + 2] cycloaddition-based spirooxindoles as dual anticancer agents: synthesis, characterization, and biological evaluation by in vitro and in silico methods” (RSC Med Chem, 2025).
Calls of active or inactive are those of the source. The calls are words filed in the database; no cut-off is given here.

Key:
MCF7 = experiment: Induction of cell cycle arrest in human MCF7 cells assessed as increase in cells at sub G0/G1 phase at 200 uM incubated for 48 hrs by flow cytometric analysis (reference value: 2.57 %); type: functional
HCT-15 [1] = experiment: Induction of cell cycle arrest in human HCT-15 cells assessed as decrease in cells at G2/M phase at 200 uM; type: functional, cell-based
Method in brief: (§1)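 HCT 15 cells at 2 × 10^5/2 mL/well treated 48 h with 50, 100 or 200 µM, with DMSO control. Trypsinized, centrifuged 300 × g for 5 min, fixed 30 min in cold 70% ethanol on ice. Treated with RNase A 4 h, then propidium iodide 10 min at room temperature. Flow cytometry gave % sub-G0/G1, G0/G1, S and G2/M.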

HCT-15 [2] = experiment: Induction of cell cycle arrest in human HCT-15 cells assessed as reduction in G0/G1 phase at 200 uM; type: functional, cell-based; method in brief: as §1
HCT-15 [3] = experiment: Induction of cell cycle arrest in human HCT-15 cells assessed as reduction in S phase at 200 uM; type: functional, cell-based; method in brief: as §1
MDA-MB-468 [4] = experiment: Antiproliferative activity against human MDA-MB-468 cells assessed as inhibition of cell proliferation incubated for 24 to 72 hrs by SRB assay; type: functional, cell-based
Method in brief: (§2)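 Cells seeded 1 × 10^4/well in DMEM + 10% FBS, incubated overnight at 37 °C, 5% CO2. Treated with serial dilutions, 62.5–1000 µM for MDA-MB-468 and 62.5–2000 µM for HCT 15, for 24, 48 and 72 h. DMSO 0.5% in the 2x working stock. Sulforhodamine-B read-out, % inhibition = (control − sample)/control × 100. Triplicate experiments, ≥4 replicates per concentration.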

HCT-15 [5] = experiment: Antiproliferative activity against human HCT-15 cells assessed as inhibition of cell proliferation incubated for 24 to 72 hrs by SRB assay; type: functional, cell-based; method in brief: as §2
MDA-MB-468 [6] = experiment: Induction of cell cycle arrest in human MDA-MB-468 cells assessed as increase in cells at sub G0/G1 phase at 200 uM (reference value: 1.78 %); type: functional
Method in brief: (§3)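 MDA-MB-468 or HCT 15 cells were seeded at 2 × 10^5 per 2 mL well in 6-well plates and exposed for 48 h to 50, 100 or 200 µM, with DMSO as control. Cells were trypsinized, spun 300×g for 5 min at 25 °C and fixed in cold 70% ethanol (30 min, ice). RNase A (100 µM, 4 h) was added, then PI (stock 50 µM, 10 min, RT). Phase distribution (sub-G0/G1, G0/G1, S, G2/M) was read by flow cytometry.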

MDA-MB-468 [7] = experiment: Induction of cell cycle arrest in human MDA-MB-468 cells assessed as decrease in cells at S phase at 50 to 200 uM; type: functional, cell-based; conditions: dose 50-200 µM; method in brief: as §3
MDA-MB-468 [8] = experiment: Induction of cell cycle arrest in human MDA-MB-468 cells assessed as decrease in cells at G2/M phase at 50 to 200 uM; type: functional, cell-based; conditions: dose 50-200 µM; method in brief: as §3
MDA-MB-468 [9] = experiment: Induction of cell cycle arrest in human MDA-MB-468 cells assessed as increase in cells at G0/G1 phase at 50 uM; type: functional, cell-based; method in brief: as §3
MDA-MB-468 [10] = experiment: Induction of cell cycle arrest in human MDA-MB-468 cells assessed as decrease in cells at G0/G1 phase at 100 to 200 uM; type: functional, cell-based; conditions: dose 100-200 µM; method in brief: as §3
HCT-15 [11] = experiment: Induction of cell cycle arrest in human HCT-15 cells assessed as accumulation of cells at G2/M phase at 200 uM (reference value: 12.25 %); type: functional; conditions: time 48 hrs
HCT-15 [12] = experiment: Induction of cell cycle arrest in human HCT-15 cells assessed as decrease in cells at G0/G1 phase at 50 to 200 uM; type: functional, cell-based; conditions: dose 50-200 µM; method in brief: as §3
HCT-15 [13] = experiment: Induction of cell cycle arrest in human HCT-15 cells assessed as decrease in cells at S phase at 50 to 200 uM; type: functional, cell-based; conditions: dose 50-200 µM; method in brief: as §3
MDA-MB-468 [14] = experiment: Induction of apoptosis in human MDA-MB-468 cells assessed as increase in caspase 3 activity at 62.5 to 1000 uM; type: functional, cell-based; conditions: dose 62.5-1000 µM
Method in brief: (§4)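 Cells were plated at 5 × 10^5 per 2 mL in 6-well plates and held overnight at 37 °C in CO2. They were then treated for 24 h at 37 °C, with MDA-MB-468 at 62.5–1000 µM and HCT 15 at 62.5–2000 µM. Cells were trypsinized, fixed 30 min at −20 °C in cold 70% ethanol, PBS-washed and labelled with anti-caspase-3/7 antibody (30 min, dark, RT). Flow cytometry (FL1) gave % caspase-3-expressing cells, triplicate, mean ± SD.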

HCT-15 [15] = experiment: Induction of apoptosis in human HCT-15 cells assessed as decrease in caspase 3 activity at 2000 uM; type: functional, cell-based; method in brief: as §4
MDA-MB-468 [16] = experiment: Induction of apoptosis in human MDA-MB-468 cells assessed as increase in caspase 3 activity; type: functional, cell-based
Method in brief: (§5)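 Cells seeded 5 × 10^5/2 mL and incubated overnight at 37 °C. Treated 24 h at 37 °C with 62.5–1000 µM (MDA-MB-468) or 62.5–2000 µM (HCT 15), then a further 24 h incubation step. Trypsinized, fixed in cold 70% ethanol 30 min at −20 °C, PBS-washed, stained 30 min in the dark at room temperature with anti-caspase-3/7 antibody. FACS on FL1 gave % caspase-3 cells; mean ± SD of triplicates.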

HCT-15 [17] = experiment: Induction of apoptosis in human HCT-15 cells assessed as decrease in caspase 3 activity; type: functional, cell-based; method in brief: as §5
MDA-MB-468 [18] = experiment: Induction of apoptosis in human MDA-MB-468 cells assessed as cell death by measuring red signals by acridine orange/EtBr staining based analysis; type: functional; conditions: read-out: LD50 (the source's name)
Method in brief: (§6)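 Cells seeded 0.3 × 10^6/well and grown about 36 h. Exposed 48 h to 250, 500 and 1000 µM (MDA-MB-468) or 500, 1000 and 2000 µM (HCT 15); 0.5% DMSO control. Trypsinized, stained 5 min with EtBr (100 µM) plus acridine orange (100 µM). Fluorescence microscopy counted green live versus orange dead cells, reported as % dead cells.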

HCT-15 [19] = experiment: Induction of apoptosis in human HCT-15 cells assessed as cell death by measuring red signals by acridine orange/EtBr staining based analysis; type: functional; conditions: read-out: LD50 (the source's name); method in brief: as §6
HCT-15 [20] = experiment: Induction of cell cycle arrest in human HCT-15 cells assessed as decrease in cells at G2/M phase at 100 uM; type: functional, cell-based; method in brief: as §1
HCT-15 [21] = experiment: Induction of cell cycle arrest in human HCT-15 cells assessed as decrease in cells at G0/G1 phase at 100 uM; type: functional, cell-based; method in brief: as §1
HCT-15 [22] = experiment: Induction of cell cycle arrest in human HCT-15 cells assessed as decrease in cells at S phase at 100 uM; type: functional, cell-based; method in brief: as §1
HCT-15 [23] = experiment: Induction of cell cycle arrest in human HCT-15 cells assessed as decrease in cells at sub G0/G1 phase at 100 uM; type: functional, cell-based; method in brief: as §1

Q: With `C=C1CC[C@H](O)C/C1=C/C=C1\CCC[C@]2(C)[C@@H]([C@H](C)CCCC(C)C)CC[C@@H]12` [CHOLECALCIFEROL] as the compound, how does the Activity (MCF7) read?
A: The Activity was 46.66%.

Q: And the Activity (HCT-15 [1])?
A: The Activity was “Active”.

Q: And the Activity (HCT-15 [2])?
A: The Activity was “Active”.

Q: What about the Activity (HCT-15 [3]) of the same compound?
A: The Activity was “Active”.

Q: For `CCOc1ccc([C@@H]2C3CSCN3[C@]3(C(=O)Nc4ccccc43)[C@H]2C(=O)c2ccc(C)cc2)cc1OC` (stereo not given in full), which IC50 (MDA-MB-468 [4]) is on record?
A: The IC50 was 361 µM.

Q: And the IC50 (HCT-15 [5])?
A: The IC50 was 274 µM.

Q: What about the Activity (MDA-MB-468 [6]) of the same compound?
A: The Activity was 44.5%.

Q: What about the Activity (MDA-MB-468 [7]) of the same compound?
A: Its Activity is “Active”.

Q: And the Activity (MDA-MB-468 [8])?
A: The Activity was “Active”.

Q: And the Activity (MDA-MB-468 [9])?
A: Its Activity is “inactive”.

Q: And the Activity (MDA-MB-468 [10])?
A: The Activity was “Active”.

Q: And the Activity (HCT-15 [11])?
A: Its Activity is 43.5%.

Q: And the Activity (HCT-15 [12])?
A: Its Activity is “Active”.

Q: And the Activity (HCT-15 [13])?
A: Its Activity is “Active”.

Q: What about the Activity (MDA-MB-468 [14]) of the same compound?
A: The Activity was “Active”.

Q: What about the Activity (HCT-15 [15]) of the same compound?
A: Its Activity is “inactive”.

Q: And the IC50 (MDA-MB-468 [16])?
A: Its IC50 is 407 µM.

Q: What about the IC50 (HCT-15 [17]) of the same compound?
A: The IC50 was 365 µM.

Q: What about the CC50 (MDA-MB-468 [18]) of the same compound?
A: Its CC50 is 281 µM.

Q: And the CC50 (HCT-15 [19])?
A: The CC50 was 312 µM.

Q: How did the IC50 (MDA-MB-468 [4]) turn out when `O=c1[nH]cc(F)c(=O)[nH]1` [FLUOROURACIL] was run?
A: The IC50 was 551 µM.

Q: What about the IC50 (HCT-15 [5]) of the same compound?
A: Its IC50 is 579 µM.

Q: And the Activity (HCT-15 [20])?
A: Its Activity is “Active”.

Q: What about the Activity (HCT-15 [21]) of the same compound?
A: Its Activity is “Active”.

Q: And the Activity (HCT-15 [22])?
A: Its Activity is “Active”.

Q: And the IC50 (MDA-MB-468 [16])?
A: The IC50 was 495 µM.

Q: And the IC50 (HCT-15 [17])?
A: Its IC50 is 426 µM.

Q: What about the CC50 (MDA-MB-468 [18]) of the same compound?
A: Its CC50 is 495 µM.

Q: And the CC50 (HCT-15 [19])?
A: Its CC50 is 426 µM.

Q: What about the Activity (HCT-15 [23]) of the same compound?
A: The Activity was “inactive”.
